Screening results deposited in PubChem BioAssay by several laboratories.
WNV NS2B-NS3 inh – blocks West Nile virus NS2B-NS3 protease activity. P06935. z-score (test concentration not listed). hit rate 0.18% among 65,000. WNV NS2B-NS3 protease, fluorogenic substrate Ex360/Em465; stronger effect = lower value; in the data active = z-score below about -3
MMP-13 inhibitor – blocks human MMP13 activity; P45452; MMP-13 fTHP FRET cleavage, Mca fluorescence; inhibition, % at 4 µM; hit rate 0.07% among 65,000;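 active = inhibition above the mean of compound-free control plate wells plus 3 SD, cut at about 14% in these data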;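 also: 0% = DMSO wells and 100% = wells with reference MMP-13 inhibitor after basal subtraction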
MT1-MMP txn act – activates MT1-MMP transcription. hit rate 0.16% among 86,000. AID 750. HT1080 MT1-MMP promoter luciferase reporter, luminescence, overnight; stronger effect = higher value. activation factor at 10 µM;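 active = activation factor of at least 2 for MT1-MMP transcription at 10 µM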
SF1 activator – SF-1 (human) activation. activation, % at 10 µM. Q13285. hit rate 1.9% among 65,000. CHO-K1 Gal4-SF-1 LBD luciferase reporter; % increase over DMSO SF-1-specific signal;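 active = activation above the mean activation of all tested compounds plus 3 SD, cut at about 50% in these data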
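Material: Gal4–SF-1 LBD one-hybrid luciferase reporter in CHO-K1 cells | Amount: 4,000 cells per well | Compound dosing: 10 µM single point, 1% DMSO | Schedule: 20 h compound treatment, 37 °C | Measured by: SteadyLite luciferase luminescence | Evaluation: Percent activation versus DMSO | Control set: DMSO-treated SF-1-transfected cells as negative, DMSO-treated mock-transfected cells lacking SF-1 as background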
RORa activator – activates the human nuclear receptor RORA. hit rate 1.5% among 65,000. AID 560. CHO-K1 Gal4-RORA LBD luciferase reporter, luminescence; percent increase over mock-subtracted basal signal. activation, % at 10 µM;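 active = activation above the mean of all tested compounds plus 3 SD, cut at about 49% in these data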;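 also: 0% = DMSO-treated RORA cells and 100% = added signal equal to DMSO minus mock-transfected cells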
Target sequence (P35398 whole entry, looked up, the tested form may be a part): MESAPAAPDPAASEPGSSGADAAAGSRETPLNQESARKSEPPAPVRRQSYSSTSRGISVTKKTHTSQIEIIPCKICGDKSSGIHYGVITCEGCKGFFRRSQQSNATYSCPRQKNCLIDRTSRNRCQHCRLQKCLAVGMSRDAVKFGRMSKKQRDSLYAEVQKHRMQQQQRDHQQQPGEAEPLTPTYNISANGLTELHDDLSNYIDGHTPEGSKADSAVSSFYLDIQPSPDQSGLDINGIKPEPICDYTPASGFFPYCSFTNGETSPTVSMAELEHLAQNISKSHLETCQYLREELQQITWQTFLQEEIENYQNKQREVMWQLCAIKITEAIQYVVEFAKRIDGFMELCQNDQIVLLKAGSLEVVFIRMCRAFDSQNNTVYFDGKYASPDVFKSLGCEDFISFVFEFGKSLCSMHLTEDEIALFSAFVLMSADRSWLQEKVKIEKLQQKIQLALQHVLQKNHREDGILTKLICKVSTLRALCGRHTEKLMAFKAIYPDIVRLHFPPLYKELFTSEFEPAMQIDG
Numbers without * were called inactive; · = not tested or not shown. An excerpt weighted towards active compounds, which were near 2.3% of everything screened.

SMILES	WNV NS2B-NS3 inh	MMP-13 inhibitor	MT1-MMP txn act	SF1 activator	RORa activator
Cc1ccc(-c2nc(CS(=O)CC(=O)NCCC(C)C)c(C)o2)cc1 (stereo unspecified)	-0.87	-5	1.1	14	23
COc1ccc2nc(NCCO)[nH]c2c1	0.14	3	1.1	-1	9
CCOC(=O)c1sc2nc3c(cc2c1N)COC(C)(C)C3	-0.8	-15	1.1	53*	39
CCCNS(=O)(=O)c1ccc(NC(=O)c2ccccn2)cc1	0.45	-2	0.7	36	19
O=C(c1cnn(-c2nc3ccccc3s2)c1)c1ccccc1O	-0.31	6	1.2	36	52*
COC(=O)c1cccc(C(=O)Nc2cnc3ccccc3c2)n1	0.12	2	1.4	97*	43
O=C1c2ccccc2NC(c2ccccn2)N1c1ccc(Cl)cc1 (stereo unspecified)	0.5	-65	1.5	64*	51*
O=C(Nc1ccc2ccccc2c1)c1cnccn1	-0.14	-6	0.6	31	57*
CC(=O)c1c(C)[nH]c(C(=O)Nc2ccc3c(c2)OCCO3)c1C	-0.03	-1	0.9	61*	9
Cc1cc2nn(-c3ccccc3)nc2cc1NC(=O)c1cccs1	1.3	-1	1.5	38	95*
O=C(Nc1nc(N2C(=O)c3ccccc3C2=O)n(-c2ccccc2)n1)c1ccc(Cl)cc1	·	·	1.2	·	·
Cc1cc(C(=O)CNCc2ccco2)c(C)n1-c1ccc(F)cc1	0.44	1	0.8	53*	70*
Cc1nc(-c2ccccc2)cc(N2CCCC2)n1	2	1	1.1	-29	-4
Cc1nc2ccc(F)cc2cc1C(=O)NC(C)C	1.2	-4	1.1	4	20
O=C(O)c1ccccc1-c1ccccc1C(=O)NCCCO	·	·	1.1	·	·
CC(=O)Nc1ccc(NC(=O)Cn2cnc3c(cnn3C(C)(C)C)c2=O)cc1	0.43	-5	1.2	-1	-8
Cc1csc2ncc(C(=O)NCc3ccccc3Cl)c(=O)n12	-0.42	-84	1.2	-12	-10
COCCn1c(COc2cccc(OC)c2)nnc1SCC(=O)N1CCOCC1	-0.13	2	1.2	3	-5
CC(C)N1C(=O)CC(Nc2ccc(N3CCOCC3)cc2)C1=O (stereo unspecified)	·	·	1.2	·	·
Cc1c(C(=O)NCc2cccnc2)sc2nc(-c3ccc(F)cc3)cn12	1.4	2	1.2	-1	44
Cc1ccc(-n2c(-c3ccncc3)nnc2-c2cccs2)cc1	0.01	-16	1.1	2	4
O=C(O)CCC(=O)NC1CCCCC1NC(=O)CCC(=O)O (stereo unspecified)	-1.1	-11	1.2	-16	-10
O=C(Nc1ccc2c(c1)oc1ccccc12)N1CCOCC1	-1.2	-7	1.6	52*	27
Cc1ccc2nc(SCC(=O)c3cc(C)n(C)c3C)[nH]c2c1	·	·	1.2	·	·
COc1ccccc1CN(Cc1cc2cc(C)cc(C)c2[nH]c1=O)Cc1nnnn1CC1CCCO1 (stereo unspecified)	0.11	-16	1.1	49	54*
SMILES	WNV NS2B-NS3 inh	MMP-13 inhibitor	MT1-MMP txn act	SF1 activator	RORa activator
Cn1c(SCc2ccccc2F)nc2cccnc21	0.6	0	1.5	6	80*
COc1ccc(CNC(=O)c2cc(-c3cccs3)on2)cc1	-0.99	1	1.2	7	-3
CCC(=O)Nc1cccc(-c2nnc(SCC(=O)c3ccccc3)n2C)c1	-1.1	1	1.4	44	61*
O=C1CC(c2cccs2)Sc2nc3ccccc3n21 (stereo unspecified)	0.25	5	1.4	80*	23
Cn1c(-n2c(CCCN3C(=O)c4ccccc4C3=O)nc3ccccc3c2=O)nc2ccccc21	-0.4	1	1.1	-9	-8
Cc1ccc(/C=N/Nc2nc(Cl)c(Cl)cc2Cl)s1	·	·	2*	·	·
CC(CCc1ccccc1)NC(=O)c1nnc(Cc2ccc(F)cc2)o1 (stereo unspecified)	1.3	-3	1.1	-5	5
COc1ccc(Nc2oc(-c3ccc(Cl)cc3)nc2C#N)cc1	·	·	2.2*	·	·
CCN(CC)C(=O)Nc1cnc2ccccc2c1	-1	-3	1.3	13	41
O=C(CSc1cn(Cc2ccccc2)c2ccccc12)Nc1nccs1	-0.68	-4	·	84*	76*
O=C(CSc1nnc(-c2cccnc2)o1)Oc1ccccc1	-0.06	0	1.1	-14	-11
CCCCc1n[nH]c2c1/C(=N/O)CC(c1ccccc1)C2 (stereo unspecified)	-1.4	1	1.3	12	16
CCOC(=O)N1CCC(NC(=O)CC(NS(=O)(=O)c2ccc(Cl)cc2)c2ccco2)CC1 (stereo unspecified)	0.53	-11	1.4	8	-7
C[C@@H](C(=O)Nc1ccc2ccccc2c1)[C@@H]1C[C@@]1(C)[C@@H](NS(=O)(=O)c1ccc(-c2ccccc2)cc1)c1ccccc1	·	·	1.2	·	·
COCCN(CC(=O)Nc1ccccc1)S(=O)(=O)c1ccc(S(=O)(=O)N2CCCC2)cc1	-0.04	-2	1.3	-2	-6
CCCNC(=O)c1ccccc1NC(=O)CN(c1ccccc1OCC)S(C)(=O)=O	-0.29	1	1.2	-12	-42
CCc1c2c(nc3ccc(N(C)C)cc13)-c1cccc(=O)n1C2	·	·	1	·	·
Clc1ccc(-n2ncc3c(NCc4ccco4)ncnc32)cc1	-0.93	-10	1.3	76*	65*
COCCn1c(C)cc(C(=O)COC(=O)c2ccc3ncsc3c2)c1C	0.27	0	1.7	52*	27
CCOC(=O)/C(C#N)=C1/C=Nc2ccccc2N1	2.7	14*	1.4	10	18
O=C(CSc1ncnc2c1oc1ccccc12)c1cccs1	1	3	1.6	71*	40
CCN1CCN(CCC(=O)Nc2ccccc2OC)CC1	-0.48	0	1.1	-2	-12
COc1ccccc1-n1c(C)nnc1SCC(=O)Nc1cc(C)cc(C)c1	-9.1*	-3	1.9	-24	13
COc1ccc(-c2noc(-c3ccccc3Cl)n2)cc1OC	-0.29	4	1.7	45	82*
Cc1ccc(NC(=O)c2ocnc2C)cc1Cl	-0.52	3	1.6	72*	61*
SMILES	WNV NS2B-NS3 inh	MMP-13 inhibitor	MT1-MMP txn act	SF1 activator	RORa activator
Brc1ccc(-c2nc(-c3cccnc3)no2)o1	-0.87	-5	1.4	66*	28
O=C(CSc1nnc2sc3ccccc3n12)c1ccco1	0.44	-7	1.5	14	18
Cc1ccc2c(CC(=O)Nc3ccc(N4CCN(C)CC4)cc3C)coc2c1	0.5	6	1.4	10	11
CC(=O)COc1ccc2c3c(c(=O)oc2c1C)CCCCC3	0.41	-153	1.2	54*	26
CCOc1ccc2nc(N3CCC(C(=O)N4CCN(C(=O)c5ccco5)CC4)CC3)sc2c1	1.1	0	1.2	18	16
CCn1c(SCc2nc3ccccc3s2)nc2cc(S(=O)(=O)N3CCOCC3)ccc21	0.84	2	1.6	63*	29
Cc1ccc(C(=O)NC2(C(F)(F)F)N=C3SCCN3C2=O)cc1 (stereo unspecified)	·	·	1.2	·	·
Cc1sc2nc3c4ccccc4c(NCc4ccco4)nn3c(=O)c2c1C	-3.3*	-17	1.4	-9	-23
Cc1nc2ccccc2c(=O)n1/N=C/c1ccccn1	-0.53	-3	1	50*	26
